This is an account of results in ChEMBL document CHEMBL1121421, “2,4-Diamino-5-benzylpyrimidines and analogues as antibacterial agents. 2. C-Alkylation of pyrimidines with Mannich bases and application to the synthesis of trimethoprim and analogues” (J Med Chem, 1980).

Values after ≈ are worked out from the molar mass of the structure shown.

Experiment [1] deals with T1, Dihydrofolate reductase (Rattus norvegicus) (UniProt Q920D2).
T1 sequence (whole entry): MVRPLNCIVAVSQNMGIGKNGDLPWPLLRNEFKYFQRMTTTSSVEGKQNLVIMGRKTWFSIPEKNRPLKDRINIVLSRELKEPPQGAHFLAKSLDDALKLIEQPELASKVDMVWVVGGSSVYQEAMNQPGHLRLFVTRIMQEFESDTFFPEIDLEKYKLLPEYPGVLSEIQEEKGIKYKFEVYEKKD
Kind of experiment: (§1) Inhibitory activity against Dihydrofolate reductase enzyme purified from rat liver. More on the design: scale not given: the % may be the effect or the level left. The procedure, abridged: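 Partially purified rat liver dihydrofolate reductase in phosphate buffer. Compound was preincubated with enzyme and buffer for 5 min at 37 °C. NADPH was then added, followed by FH₂ to start the reaction. IC₅₀ (50% drop in reaction rate) was taken from titrations over three to six compound concentrations. Otherwise the value is the percent inhibition at the highest concentration tested.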

The next experiment concerns Staphylococcus aureus. The experiment in a line: Antibacterial activity against Staphylococcus aureus CN491. It is filed as functional.
In the next experiment the test system is Shigella dysenteriae. The experiment in a line: Antibacterial activity against of against Shig dysentariae CN 1523. It counts as functional.
A further experiment concerns Proteus vulgaris. Kind of experiment: Antibacterial activity against Proteus vulgaris CN 329. It is filed as functional.
Another experiment relates to Klebsiella pneumoniae. Kind of experiment: Antibacterial activity against Klebsiella pneumoniae CN 3632. It counts as functional.
The next experiment deals with Escherichia coli. The experiment in a line: Antibacterial activity against Escherichia coli CN314. It is filed as functional.
The subject of another experiment is Streptococcus pyogenes. Kind of experiment: Antibacterial activity against Streptococcus pyogenes CN10. It counts as functional.
The next experiment relates to Salmonella. The experiment in a line: Antibacterial activity against typhi CN512. It is filed as functional, salmonella typhosa.
Another experiment deals with Serratia marcescens. Kind of experiment: Antibacterial activity against of against Serr. marcescens CN 398. It is filed as functional.
In a further experiment the target is T2, Dihydrofolate reductase (Rattus norvegicus, UniProt Q920D2).
T2 sequence (Q920D2 whole entry): T1 sequence (whole entry)
The description is as §1. To be noted: read-out: I50.

The target in experiment [2] is Bifunctional dihydrofolate reductase-thymidylate synthase (Plasmodium berghei str. ANKA, UniProt Q27713). Kind of experiment: Inhibitory activity against Dihydrofolate reductase enzyme purified from Plasmodium berghei. To be noted: read-out: I50.
Chain of Bifunctional dihydrofolate reductase-thymidylate synthase (Q27713 whole entry): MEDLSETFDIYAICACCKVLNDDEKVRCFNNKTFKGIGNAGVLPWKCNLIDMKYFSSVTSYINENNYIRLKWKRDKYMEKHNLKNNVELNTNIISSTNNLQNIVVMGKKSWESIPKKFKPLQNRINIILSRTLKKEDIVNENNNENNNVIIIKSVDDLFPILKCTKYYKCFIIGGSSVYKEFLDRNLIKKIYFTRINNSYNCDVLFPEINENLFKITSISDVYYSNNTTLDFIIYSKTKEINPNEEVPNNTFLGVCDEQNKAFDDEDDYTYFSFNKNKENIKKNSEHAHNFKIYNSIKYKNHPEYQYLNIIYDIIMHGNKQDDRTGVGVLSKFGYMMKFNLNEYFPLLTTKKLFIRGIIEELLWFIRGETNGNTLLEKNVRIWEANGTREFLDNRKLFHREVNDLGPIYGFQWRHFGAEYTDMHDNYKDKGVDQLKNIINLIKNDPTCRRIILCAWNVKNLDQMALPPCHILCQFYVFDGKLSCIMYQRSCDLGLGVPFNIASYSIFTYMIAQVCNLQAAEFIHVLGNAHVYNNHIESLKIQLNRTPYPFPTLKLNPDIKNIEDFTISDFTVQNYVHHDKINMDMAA

For the molecule `COc1cc(Cc2c[n+](C)c(N)nc2N)cc(OC)c1OC.[I-]`, in experiment [1], the Activity is 41%. Moreover, the MIC (usually the lowest concentration that inhibits growth of the organism) against Staphylococcus aureus is 50 µg/mL; in the experiment with Shigella dysenteriae it was 25 µg/mL; with Proteus vulgaris, greater than 100 µg/mL; against Klebsiella pneumoniae it was greater than 100 µg/mL; in the experiment on Escherichia coli, 50 µg/mL; in the experiment on Streptococcus pyogenes it was 50 µg/mL. In addition, the MIC against Salmonella worked out at 25 µg/mL.

With `COc1cc(Cc2cnc(N)nc2N)cc(OC)c1OC` [TRIMETHOPRIM], the MIC worked out at 3 µg/mL (≈ 10.3 µM) in the experiment with Serratia marcescens; 1 µg/mL (≈ 3.44 µM) against Staphylococcus aureus; 0.1 µg/mL (≈ 0.344 µM) against Shigella dysenteriae; 1 µg/mL (≈ 3.44 µM) with Proteus vulgaris; 0.3 µg/mL (≈ 1.03 µM) with Klebsiella pneumoniae; 0.3 µg/mL (≈ 1.03 µM) against Escherichia coli. Besides, the minimal inhibitory concentration (MIC) in the experiment with Streptococcus pyogenes and in the experiment with Salmonella was 0.3 µg/mL (≈ 1.03 µM) in each case.

For `COc1cc(Cc2cnc(N)nc2N)cc(OC)c1O` [4-HYDROXYTRIMETHOPRIM], the MIC was determined as 0.5 µg/mL (≈ 1.81 µM) against Staphylococcus aureus; 2 µg/mL (≈ 7.24 µM) with Proteus vulgaris; 0.125 µg/mL (≈ 0.452 µM) against Escherichia coli; 0.5 µg/mL (≈ 1.81 µM) against Streptococcus pyogenes; 0.03 µg/mL (≈ 0.109 µM) against Salmonella. Moreover, the figures for the IC50 (on Dihydrofolate reductase; in experiment [2]) were 92 µM and 0.3 µM, respectively.

On to `COc1cc(Cc2c(N)nc(N)nc2O)cc(OC)c1O`, for which the MIC with Serratia marcescens, in the experiment with Staphylococcus aureus, with Shigella dysenteriae, against Proteus vulgaris, in the experiment on Klebsiella pneumoniae and with Escherichia coli was greater than 100 µg/mL throughout. For the same molecule, the MIC with Streptococcus pyogenes and against Salmonella was greater than 100 µg/mL each time.

With `COc1cc(Cc2c(C)nc(N)nc2N)cc(OC)c1OC`, the MIC is greater than 100 µg/mL with Serratia marcescens; 30 µg/mL (≈ 98.6 µM) with Staphylococcus aureus; 30 µg/mL (≈ 98.6 µM) against Shigella dysenteriae; greater than 100 µg/mL in the experiment on Proteus vulgaris; greater than 100 µg/mL against Klebsiella pneumoniae; 30 µg/mL (≈ 98.6 µM) with Escherichia coli. Also, the minimal inhibitory concentration (MIC) against Streptococcus pyogenes and in the experiment on Salmonella was 30 µg/mL (≈ 98.6 µM) throughout.
